Screens (PubChem BioAssay)
Beta apoptosis – inhibitors of cytokine-induced beta cell apoptosis, primary screen, luminescence; INS-1E cytokine-induced death, ATP luminescence, 48 h; percent of positive-control rescue, neutral wells zero; protection from apoptosis, % (no concentration beside the values); actives 0.8% (n = 300,000);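 active = Every replicate reaches about 75%, or at least half do and their mean reaches it too, limit read from the data; inconclusive = At least half of replicates reach the limit but their mean does not; inactive = Under half of replicates reach the limit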;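 also: 0% = cytokine-treated negative control wells and 100% = positive control rescue; higher means more ATP so stronger rescue from cytokine killing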
CHOP inh – inhibitors of CHOP promoter induction, primary screen, cell-based, unfolded protein response, luciferase reporter; CHO-K1 CHOP-promoter luciferase, tunicamycin-induced, 15-18 h; inhibition, % at 10 µM; actives 3.8% (n = 220,000); AID 2732, 2010;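 active = compounds that reduced the stress-induced luciferase reporter signal by more than about 70% of percent inhibition, limit read from the data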;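 also: 0% = tunicamycin plus vehicle and 100% = wells without tunicamycin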
PREPL inhibitor – PREPL enzyme inhibitors, primary screen, biochemical, fluorescence polarization; recombinant PREPL, fluorescence polarization activity-based probe; AID 2751, 2010; Prolyl endopeptidase-like (Homo sapiens), Q4J6C6; inhibition, % at 5.96 µM; actives 0.68% (n = 320,000); in the data active = inhibition above about 43%;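 also: 0% = enzyme with DMSO and 100% = wells lacking enzyme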
Target sequence (Q4J6C6 whole entry, looked up): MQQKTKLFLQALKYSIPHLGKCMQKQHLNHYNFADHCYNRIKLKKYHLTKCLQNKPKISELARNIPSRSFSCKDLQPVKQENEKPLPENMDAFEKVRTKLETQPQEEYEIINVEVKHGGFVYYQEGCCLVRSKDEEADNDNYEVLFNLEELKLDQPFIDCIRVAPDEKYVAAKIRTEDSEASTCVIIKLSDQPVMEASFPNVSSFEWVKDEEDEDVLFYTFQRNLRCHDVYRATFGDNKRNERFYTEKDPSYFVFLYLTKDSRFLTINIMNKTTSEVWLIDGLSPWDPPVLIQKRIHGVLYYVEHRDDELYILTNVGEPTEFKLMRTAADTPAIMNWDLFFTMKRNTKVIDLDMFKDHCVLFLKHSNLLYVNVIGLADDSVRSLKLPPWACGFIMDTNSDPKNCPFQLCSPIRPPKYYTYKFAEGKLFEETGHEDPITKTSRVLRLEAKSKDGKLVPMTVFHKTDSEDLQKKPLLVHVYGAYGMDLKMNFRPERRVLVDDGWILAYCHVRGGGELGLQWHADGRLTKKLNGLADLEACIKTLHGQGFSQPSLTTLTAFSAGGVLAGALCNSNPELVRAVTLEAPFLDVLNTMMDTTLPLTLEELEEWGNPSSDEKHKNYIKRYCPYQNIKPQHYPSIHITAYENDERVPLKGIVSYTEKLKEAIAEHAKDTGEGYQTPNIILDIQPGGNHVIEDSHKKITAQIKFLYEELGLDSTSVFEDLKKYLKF
T cruzi inh – inhibitors of intracellular T. cruzi growth, primary screen, luminescence, NIH3T3 host cells; T. cruzi beta-gal in NIH3T3, 90 h; inhibition, % (no concentration beside the values); actives 1.4% (n = 300,000); AID 1885, 2009;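 active = mean inhibition across valid replicates above about 55%, limit read from the data; inconclusive = mean below that limit but half or more replicates reach it; inactive = mean below it, under half of replicates reach it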;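 also: signal also drops with host cell toxicity which is not excluded here; 0% = plate median of DMSO wells and 100% = zero luminescence signal; higher percent means less beta-gal luminescence so fewer parasites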
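System – NIH/3T3 host cells with β-galactosidase reporter T. cruzi · Doses – single 50 nL compound addition per well in DMSO · Reagent – 5000 T. cruzi trypomastigotes/well · Medium – Low-serum DMEM with 2% FBS · Timing – ≥90 h infection period, 3 h prior cell attachment · Evaluation – parasite load inhibition, % · Technique – GalScreen luminescence, 60 min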
NR3A LBD binder – binders of NR3A ligand-binding domain, primary screen, biophysical, differential scanning fluorimetry, uHTS; NR3A LBD differential scanning fluorimetry, Tm shift; 0% = protein alone, 100% = glycine-bound protein; Tm shift relative to glycine control, % at 25 µM; actives 2.5% (n = 340,000); AID 1259313, 2017;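 active = melting temperature shift of at least 10% of the positive control shift, at one fixed dose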
CSC inhib – cancer stem cell viability inhibitors, primary screen, luminescence; cancer stem cell-like cells viability; inhibition, % at 7.5 µM; actives 1.1% (n = 300,000); AID 2717, 2010; in the data active = inhibition above about 75%; inconclusive = no clear call, values can overlap the other calls; tested in HMLE shEcad cells
The depositor's hits bear a star; ? = inconclusive; . = no result shown. Sampled rows, rich in hits. Any-hit rate of the full collection: about 6.7%.

SMILES	Beta apoptosis	CHOP inh	PREPL inhibitor	T cruzi inh	NR3A LBD binder	CSC inhib
O=C(CN(c1ccc(Cl)c(C(F)(F)F)c1)S(=O)(=O)c1ccccc1)N1CCOCC1	1.8	26.2	10.5	13.0	14.0*	-2.7
FC(F)(F)c1ccc(C2[C@H]3CN(Cc4cccnc4)[C@H](c4ccccc4)C34CC2(c2cccnc2)C4)cc1 (some centres undefined)	15.1	18.3	5.6	47.8	-19.7	101.7*
COc1ccc(-n2c(C)cc(C(=O)CCl)c2C)cc1	37.6	-120.7	-9.8	43.1	-2.4	94.9*
Cc1cc(=O)[nH]c2sc(C(=O)N3c4ccccc4CC3C)c(N)c12 (centres undefined)	1.9	.	-0.9	.	-0.3	-7.3
O=C(/C(=C/c1ccc(Cl)cc1)c1nc2ccccc2[nH]1)c1ccccc1	104.4*	-48.2	-3.9	68.0*	25.7*	57.6
CC(=O)Nc1ccc(SCC(=O)c2cc(C)ccc2C)cc1	0.6	.	7.3	-0.7	2.0	10.3
COC(=O)Nc1nc2ccc(-c3n[nH]c(=O)c4ccccc34)cc2[nH]1	-4.1	3.9	3.2	-29.0	1.3	103.9*
COc1cccc(CNC(=O)CCNS(=O)(=O)c2ccc(C)cc2)c1	-6.0	.	2.7	-2.9	0.4	-12.7
COc1ccc(C(CNC(=O)Cc2cccs2)N(C)C)cc1 (centres undefined)	-5.5	.	-1.6	-9.9	-0.1	-12.4
NC(=O)CSc1nnc(NC(=O)c2ccc(S(=O)(=O)N3CCOCC3)cc2)s1	8.1	.	-2.8	-10.3	-1.2	-29.6
Brc1cccc(C=Nc2cccc3ncccc23)c1	-4.7	.	-0.5	-16.5	-0.1	-14.0
O=[N+]([O-])c1cccc2ccc(/C=C/c3ccc(C(F)(F)F)cc3)nc12	7.7	0.5	1.5	38.2	16.9*	77.8*
COC(=O)c1ccc(CN2CCN(CCC(C)C)C(CCO)C2)cc1 (centres undefined)	0.3	-0.8	9.6	20.3	-0.8	29.7
CCOc1cc(CNC(C)(C)CO)cc(Br)c1OCc1ccc(Cl)cc1Cl	12.9	92.4*	-42.0	50.7	1.4	.
O=[N+]([O-])c1cccc(/C=N/n2c(C3CCCCC3)n[nH]c2=S)c1	-1.7	82.3*	8.0	3.2	-2.7	-34.3
COc1ccccc1NC(=O)COc1ccc(CO)cc1Cl	-3.0	37.9	8.7	10.1	11.0*	16.8
O=C(N/N=C/c1ccccc1)c1cc(-c2ccc3c(c2)OCO3)n[nH]1	12.2	-13.3	1.6	16.3	26.2*	29.8
COc1cc(NC2CCCCC2O)c2nc(-c3ccc(Cl)cc3)ccc2c1 (centres undefined)	80.4*	-18.0	35.2	47.4	0.6	?
N/C(Cc1ccc(Cl)cc1)=N\OC(=O)c1ccc2ccccc2c1	2.8	-13.8	-16.4	14.9	-20.8	-4.6
CSc1nc2ccccc2cc1/C=C(\C#N)c1ccc(Cl)c(Cl)c1	8.4	20.5	2.9	-5.8	16.8*	42.7
CN(C)C(=O)c1cc(C(=O)c2ccc(C(F)(F)F)cc2)c[nH]1	.	.	5.7	-14.9	-1.0	.
COc1ccc2cc3c(N)nn(C(=O)c4ccccc4Cl)c3nc2c1	-30.2	77.4*	-9.7	28.5	-0.9	16.8
CN(CC(=O)Nc1ccccc1Cl)C(=O)C1CCN(C(=O)c2ccc(F)cc2)CC1	-2.1	.	14.1	.	3.0	6.1
O=C(CC1Sc2ccccc2NC1=O)c1ccc(Br)cc1 (centres undefined)	-9.8	71.6*	-20.3	8.7	-1.5	-11.4
Cc1sc(NC(=O)c2ccccc2)c(C(=O)c2ccccc2)c1C	-5.4	34.1	1.2	20.1	-0.5	-4.7
SMILES	Beta apoptosis	CHOP inh	PREPL inhibitor	T cruzi inh	NR3A LBD binder	CSC inhib
CCc1cc2cc(C)c(C)cc2nc1SCC(=O)Nc1cc(C)on1	5.0	88.6*	-7.5	-30.2	0.3	-7.2
COc1ccc(NC(=O)CCCn2nc(C)c3c(C)n(-c4ccccc4)nc3c2=O)cc1	-1.7	.	-0.8	6.7	-5.2	-1.6
CCCc1ccc(-c2cc(C(=O)NCCc3ccc(S(N)(=O)=O)cc3)c3ccccc3n2)cc1	6.5	10.9	-1.1	30.0	12.3*	-1.8
COc1ccccc1NC(=O)C1=C(C)Nc2nnnn2C1c1ccccc1OC (centres undefined)	-2.3	11.3	0.7	4.9	1.3	-8.1
Cc1nn(-c2ccccc2)c(N2CCCC2)c1/C=N/NC(=O)c1cccc(S(=O)(=O)Nc2ccc(Cl)cc2)c1	1.9	48.3	14.2	19.6	13.4*	-0.9
COc1ccc2c(c1)-c1ccccc1S(=O)(=O)N(C)C2	.	.	.	.	-1.7	.
Cc1nc(SCC(=O)O)c(C#N)c2c1CCCC2	2.5	-7.4	14.1	-7.2	0.9	1.4
O=C(C[n+]1ccc(-c2cc(C(=O)Nc3cccc(C(F)(F)F)c3)c3ccccc3n2)cc1)c1cccc([N+](=O)[O-])c1	-2.5	81.5*	24.8	19.4	0.8	23.7
CCOc1ccc(Br)cc1S(=O)(=O)Nc1ccc(C(=O)OCC(=O)Nc2ccc(C#N)cc2)cc1	3.0	18.2	-3.0	5.9	14.2*	11.2
CCN1CCN(c2nc3c(c(=O)[nH]c(=O)n3C)n2CCSc2nc3ccccc3s2)CC1	-6.1	9.0	39.7	-9.9	-1.2	-13.4
CCOC(=O)N1CCN(S(=O)(=O)N2CCCC(C(=O)NCCCN3CC(C)CC(C)C3)C2)CC1 (centres undefined)	-0.1	.	-7.7	16.5	-0.1	-6.9
O=[N+]([O-])c1ccc(S(=O)(=O)c2ccccc2)nc1	106.1*	.	18.6	72.6*	4.7	101.8*
CC(C)Cn1c(N)c(C(=O)CSc2ccccc2)c(=O)n(C)c1=O	19.8	36.5	-10.8	-19.2	4.8	12.0
O/N=C\c1ccc2noc(-c3ccc(Cl)cc3)c2c1	1.4	.	4.8	0.1	32.0*	0.0
CC(=O)Nc1ccc(SCC(=O)c2cc(C)n(-c3ccccc3)c2C)cc1	-0.6	25.0	-3.9	-6.9	2.1	83.6*
Cc1ccc2nc(-c3ccncc3)cc(-c3ccccc3)c2c1	7.5	20.0	1.0	51.3	2.7	30.6
Cc1ccc(NC(=O)c2cc(-c3cc(C)c(C)cc3O)n[nH]2)cc1C	-3.3	.	-3.1	-21.8	32.6*	-15.2
O=C(CCl)N=c1sccn1Cc1cccc2ccccc12	.	-191.4	.	50.6	-35.3	.
O=C(/C=C/C=C/c1ccccc1)CC1(O)C(=O)N(CCc2ccccc2)c2ccccc21 (centres undefined)	-0.5	77.5*	-30.2	19.4	-7.9	15.2
CCn1c(SCC(=O)N2CC(C)OC(C)C2)nc2c([nH]c3ccccc32)c1=O (centres undefined)	5.8	.	5.7	9.0	-0.9	-4.6
CC(C)=C1SC(N2CCN(c3cccc(C(F)(F)F)c3)CC2)=NC1=O	-5.2	0.7	13.1	14.7	-0.5	27.6
Cc1c(-c2ccccc2)[n+](=O)c2c(n1[O-])CCCC2	-3.9	7.2	-5.0	4.5	2.4	-11.9
COc1ccc(Cl)c2sc(N(CCN(C)C)C(=O)CCS(=O)(=O)c3ccc(C)cc3)nc12	.	.	-9.0	-4.0	.	-5.4
